UPR XBP1 act – adaptive UPR (XBP1) activation | AID 463104 | CHO-XBP1 luciferase reporter, IRE1-XBP1 UPR activation, luminescence; percent of tunicamycin response, DMSO as zero | activation, % at 20 µM | 0.33% of 330,000 active;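 active means versus positive control, 20 µM dose yields 30% or more activation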
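Material: IRE1-XBP1 luciferase reporter CHO line / Quantity: one thousand reporter cells per well / Buffer or medium: F12 with 10% serum / Compound: 20 µM single concentration, DMSO 1% / Times: 6 h treatment, 37 °C / Detection: Steady-Glo luciferase glow luminescence, 10 min after reagent addition / Benchmarks: tunicamycin high, DMSO low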
CHOP UPR activ – activators of apoptotic arm of unfolded protein response (CHOP). activation, % at 10 µM. 0.34% of 330,000 active. CHO-CHOP luciferase reporter, UPR activation, luminescence; percent of tunicamycin response over DMSO baseline;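 active means at 10 µM dose, activation of 40% or more, normalized to positive control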
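Test system: CHO CHOP reporter cells. Input: 500 CHO-CHOP cells per well. Medium: F12 with 10% FBS. Technique: luciferase luminescence. Measure: percent activation relative to tunicamycin control. Dosing: 10 µM compound, 0.5% DMSO. Timing: 16-18 h cell attachment, then 6 h compound exposure, 37 °C.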
CHOP inhibitor – inhibitors of CHOP induction in ER stress response; inhibition, % at 10 µM; AID 2732; 3.8% of 220,000 active; CHO-K1 CHOP-promoter luciferase, tunicamycin-induced, 15-18 h;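 active means compounds that reduced the stress-induced luciferase reporter signal by more than about 70% of percent inhibition, limit read from the data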
UCH37 inh – blocks the human deubiquitinase UCH37; Q9Y5K5; purified proteasome/UCH37, Ub-AMC cleavage fluorescence; inhibition, % (test concentration not listed); 0.33% of 330,000 active; AID 588478;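 active means mean inhibition over replicate wells above about 20%, limit read from the data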
Target sequence (Q9Y5K5 whole entry, looked up): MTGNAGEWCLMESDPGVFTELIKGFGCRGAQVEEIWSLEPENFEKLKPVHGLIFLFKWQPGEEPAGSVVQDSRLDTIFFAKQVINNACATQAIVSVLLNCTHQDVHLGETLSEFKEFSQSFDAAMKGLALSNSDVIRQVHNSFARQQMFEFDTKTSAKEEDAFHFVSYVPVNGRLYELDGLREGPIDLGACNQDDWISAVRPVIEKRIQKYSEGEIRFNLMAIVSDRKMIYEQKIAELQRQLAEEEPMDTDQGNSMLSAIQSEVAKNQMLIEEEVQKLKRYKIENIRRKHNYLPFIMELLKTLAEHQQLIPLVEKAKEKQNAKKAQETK
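Material: Human UCH37 enzyme supplied as purified proteasome complex | Schedule: 30 min preincubation with enzyme, 25 min cleavage at room temperature | Detection: AMC fluorescence 355/460 nm | Measure: % inhibition of Ub-AMC cleavage fluorescence | Controls: Wells without proteasome as full block, compound-free enzyme plus substrate as uninhibited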
CTSL1 counter – cathepsin L1 inhibition, PFM18AAP counter-screen; 0.49% of 300,000 active; inhibition, % at 5.96 µM; recombinant F. hepatica cathepsin L1, Z-Leu-Arg-MCA fluorescence; AID 1906;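 active means inhibition above the mean of all tested compounds plus 3 SD, set per screening campaign, cut at about 17% in these data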
CHOP inh conf – confirmation of CHOP induction inhibitors | shares compounds with CHOP inhibitor | CHO-CHOP promoter luciferase reporter, tunicamycin-induced, luminescence | inhibition, % at 10 µM | 45% of 2,100 active | AID 504437;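 active means mean of three repeat readings of reporter signal inhibition above a set limit, cut at about 70% in these data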
Hits are given with their value; - = inactive; . = no result given. The entries come from a sample that favours hits as a whole.

SMILES	UPR XBP1 act	CHOP UPR activ	CHOP inhibitor	UCH37 inh	CTSL1 counter	CHOP inh conf
O=C(CN1CCN(Cc2ccccc2)CC1)NN=Cc1c[nH]c2ccccc12	.	.	.	-	.	.
COc1ccc(C=NNC(=O)c2ccc(COc3cccc4cccnc34)cc2)cc1O	.	.	.	-	.	.
O=C(c1ccc2c3c(cccc13)C(=O)N(O)C2=O)N1CCCCC1	-	-	97.8	-	-	109.0
CC1=CC(C)(C)n2c(O)c(N=N)c3c(C)c(C)cc1c32	-	-	97.6	-	-	-
CC(C)(C)C(=O)c1no[n+]([O-])c1/C(=N/O)C(C)(C)C	-	-	107.7	.	-	78.1
CCOCCN1CCN(c2c(CC)c(C)nc3cc(-c4cc(OC)cc(OC)c4)nn23)CC1	-	-	-	-	-	.
CCCC(=O)NC(NC(=S)Nc1ccc(N=Nc2ccccc2)cc1)C(Cl)(Cl)Cl (stereo unspecified)	-	-	100	-	-	83
Cc1cc(Cl)ccc1OCC(=O)N[C@@H](Cc1ccccc1)c1nc2ccccc2[nH]1	-	-	107.8	-	-	114.9
Cc1nn(C(=O)c2ccco2)c(C)c1CN1C(=O)c2ccccc2C1=O	-	-	-	-	-	.
CC1CCN(c2nc3ccc(C(=O)O)cc3s2)CC1	-	-	96.7	-	-	108.4
CS(=O)(=O)c1nc(-c2cccs2)cc(C(F)(F)F)n1	-	-	111	.	-	120
O=C(Nc1nc2ccccc2s1)C1CC(=O)N(c2ccc(Cl)cc2)C1 (stereo unspecified)	-	-	105	-	-	-
CN(/N=C/c1ccncc1)c1cnn(-c2ccc(F)c(Cl)c2)c(=O)c1Cl	-	-	100	.	-	-
C=C(C)COc1ccc(-c2n[nH]c(C)c2-c2ccc(Br)cc2)c(O)c1	-	-	.	-	-	106.2
C/C(CCc1ccc2c(c1)OCO2)=N\N=C(/N)SC1CC(=O)N(c2ccc(Cl)cc2)C1=O (stereo unspecified)	-	-	97	.	-	-
CCOc1ccc(/C(=N\O)C(C)NO)cc1 (stereo unspecified)	-	-	104	.	-	-
O=C(CN1CCN(Cc2ccccc2)CC1)NN=Cc1cccs1	.	.	.	-	.	.
CCCOc1ccc(C=c2sc3ncnn3c2=O)cc1	.	.	.	-	.	.
O=C(NN=Cc1ccc([N+](=O)[O-])o1)c1cn(-c2ccccc2)nc1-c1ccccc1	.	.	.	-	.	.
O=C(Nc1ccc(Cl)cc1)Nc1nnc(SCc2ccc(Cl)cc2)s1	-	-	-	.	-	.
CSc1ccc(C=NNC(=O)c2ccc(O)cc2)cc1	.	.	.	-	.	.
COc1ccc2c(c1)CC(C(=O)Nc1ccc(Cl)cc1)C(=NO)O2 (stereo unspecified)	.	.	.	-	.	.
CCCc1nn(-c2ccccc2)c2c1C(c1cccs1)C(C#N)=C(N)O2 (stereo unspecified)	-	-	108	-	-	-
Cc1cc(=O)[nH]c(NN=Cc2cc(C)n(-c3ccccc3)c2C)n1	.	.	.	-	.	.
Cc1c(-c2cccc(Cl)c2)nc2ccccc2c1C(=O)OC/C(O)=C(\C#N)c1nc2ccccc2[nH]1	-	-	105	.	-	-
SMILES	UPR XBP1 act	CHOP UPR activ	CHOP inhibitor	UCH37 inh	CTSL1 counter	CHOP inh conf
COC(=O)NN=C(C)c1ccc2ccccc2c1OC(F)F	.	.	.	-	.	.
O=c1[nH]c2ccc(S(=O)(=O)N3CCC(Cc4ccccc4)CC3)cc2o1	-	-	100.2	-	-	-
Cn1c(C(=O)Nc2ccccc2)cc2sccc21	-	-	-	-	-	.
COc1ccc(C(=O)c2c(C(F)(F)F)oc3c2C(=O)c2ccccc2C3=O)cc1OC	-	-	105.9	-	30.6	-
Cn1c(=O)c2c(ncn2CCC(=O)NN=Cc2ccccc2)n(C)c1=O	.	.	.	-	.	.
COC(=O)CCS(=O)(=O)c1nc(-c2ccccc2)cc(C(F)(F)F)n1	-	-	106	-	-	-
Cc1cccc(N2CCN(C(=O)CS(=O)(=O)Cc3nc(-c4ccccc4F)oc3C)CC2C)c1 (stereo unspecified)	-	-	98.4	-	-	80.1
COc1ccc(C=NNS(=O)(=O)c2ccc(C)cc2)cc1	.	.	.	-	.	.
Cc1ccc(S(=O)(=O)NN=Cc2cc(Br)c(C)o2)cc1	.	.	.	-	.	.
COc1ccc(C=NNC(=O)c2ccn[nH]2)cc1COc1ccc(Cl)cc1Cl	.	.	.	-	.	.
COc1ccc(Cc2nc3ccccc3n2CC(=O)N/N=C/c2ccc(C)cc2O)cc1OC	-	-	104.2	.	-	103.3
C/C(=N\NC(=O)COc1ccccc1-c1ccccc1)c1ccc(O)cc1O	-	-	103.6	.	-	-
Cc1ccc2oc(-c3cccc(NC(=O)c4cc(-n5cnnc5)ccc4Cl)c3)nc2c1	-	-	101.7	-	-	-
COc1ccccc1C=NNC(=O)C(C)Cn1cnc2ccccc21 (stereo unspecified)	.	.	.	-	.	.
Cc1ccc[n+](CC(=O)Nc2cccc([N+](=O)[O-])c2)c1	-	-	-	-	-	.
O=C1CCCC2=C1C(c1ccncc1)c1c(nc(SCc3ccccc3Cl)[nH]c1=O)N2 (stereo unspecified)	-	-	-	-	-	.
CCN(CC)S(=O)(=O)c1cccc(NC(=O)Nc2cccc(C(F)(F)F)c2)c1	-	-	99.9	-	-	124.0
Cc1cccc(/C=N/Nc2ccc3ccccc3n2)c1	-	-	97	.	-	99
COC(=O)NN=Cc1c(C)nn(-c2cccc(Cl)c2)c1Cl	.	.	.	-	.	.
COC(=O)/C(=C1/Oc2cc(C)oc(=O)c2S1)C(F)(F)F	-	-	111	.	-	112
COc1ccccc1NCC(=O)N/N=C(\C)c1ccc(Br)s1	-	-	98	.	-	-
CCOC(=O)c1c(CC(C)C)csc1N=CC1C(=O)CC(C)(C)CC1=O	.	.	.	-	.	.
CC(C)c1c(C(=O)NN=Cc2ccco2)nnn1-c1nonc1N	.	.	.	-	.	.
CCOc1ccc(NC2=C(Cl)C(=O)N(Cc3ccccc3)C2=O)cc1	-	-	105.3	-	-	-
CCOc1ccc(-c2c(C(=O)NN=Cc3cccnc3)nnn2-c2nonc2N)cc1	.	.	.	-	.	.
SMILES	UPR XBP1 act	CHOP UPR activ	CHOP inhibitor	UCH37 inh	CTSL1 counter	CHOP inh conf
Cc1ccc(Cl)cc1NC(=O)COC(=O)C1CCCC1	-	-	-	-	-	.
Cc1cc(Br)cc(C=NNC(=O)c2ccc3c(c2)OCO3)c1O	.	.	.	-	.	.
Cc1nnc(SC(C)C(=O)Nc2ccc(S(=O)(=O)N3CCCCC3)cc2)s1 (stereo unspecified)	-	-	100	-	-	-
O=C(Nc1ccc(F)cc1)c1nc[nH]c1C(=O)Nc1ccc([N+](=O)[O-])cc1	-	-	-	-	-	.
Cc1nnc(NC(=O)c2sc3nc(-c4cccs4)cc(C(F)(F)F)c3c2N)s1	-	-	106	.	-	94
CCOc1cccc(/C=C2/NC(=O)N(CC(=O)Nc3cccc(C)c3)C2=O)c1O	-	-	103.8	-	-	-
CCOC(=O)CNC(=O)CSc1nc2cccnc2n1Cc1ccccc1	-	-	-	-	-	.
CCOc1ccc(-c2cc(CCCC(=O)NCc3ccc(C)cc3)no2)cc1	-	-	96	-	-	78
